Experimental data collected from several papers.
Effect on: cell growth or viability

Structure (SMILES)	cell line	test	conditions	quantity	result
Cc1cc2c(cc1N1C(=O)c3cccc4c(CCCO)ccc(c34)C1=O)n(C)c(=O)n2C (racemic)	NCI-H526	resazurin		GI50	6.86 µM
Cc1ccc2nc(-c3cccnc3)[nH]c2c1	MDA-MB-231	MTT	48 h	IC50	89 µM
COc1cc(OC)c(CN2CCc3cc(O)c(OC)cc3C2)c(OC)c1	MDA-MB-231	WST-1	96 h	GI50	> 100 µM
N#CC(C(=O)Nc1cccc(C(F)(F)F)c1)=C1Sc2nc3ccc(S(=O)(=O)N4CCCC4)cc3nc2S1	MDA-MB-231	MTT	50 µM, 24 h	viability	18.4%
COc1cc(OC)c2c(=O)cc(-c3ccccc3)oc2c1	HS27	MTT	24 h	IC50	> 200 µM
COc1cc2c(cc1O)CCN(Cc1cccc(OC(F)(F)F)c1)C2	MDA-MB-231	WST-1	96 h	GI50	> 100 µM
O=C1CCCCC1=C1Sc2nc3ccc(S(=O)(=O)N4CCCC4)cc3nc2S1	MDA-MB-231	MTT	50 µM, 24 h	viability	14.9%
COc1ccc(-c2cc(=O)c3c(OC)cc(OC)cc3o2)cc1	HS27	MTT	24 h	IC50	> 200 µM
COc1cc(OC)c(OC)cc1CN1CCc2cc(OS(N)(=O)=O)c(OC)cc2C1	MDA-MB-231	WST-1	96 h	GI50	0.491 µM
Cc1ccc2nc(-c3ccc(N(C)C)cc3)[nH]c2c1	MDA-MB-231	MTT	48 h	IC50	31.5 µM
COc1cc(OC)c2c(=O)cc(-c3ccc(Br)cc3)oc2c1-c1c(OC)cc(OC)c2c(=O)cc(-c3ccc(Br)cc3)oc12	HS27	MTT	24 h	IC50	> 200 µM
COc1cc2c(cc1O)CCN(C(=O)c1cc(OC)c(OC)c(OC)c1)C2	MDA-MB-231	WST-1	96 h	GI50	0.733 µM
Cc1ccc2nc(-c3ccc(Cl)cc3Cl)[nH]c2c1	MDA-MB-231	MTT	48 h	IC50	27.5 µM
COc1cc2c(cc1O)CCN(Cc1cccc(NS(C)(=O)=O)c1)C2	MDA-MB-231	WST-1	96 h	GI50	> 100 µM
C=CCn1c(-c2ccc(Cl)cc2)nc2ccc(C)cc21	MDA-MB-231	MTT		IC50	30.1 µM
COc1cc(C)cc2oc(-c3ccccc3Br)cc(=O)c12	HS27	MTT	24 h	IC50	130 µM
CC#CC(=O)N1CC[C@@H](n2cc(-c3ccc(Oc4c(F)cccc4F)cc3)c3c(N)n[nH]c(=O)c32)C1	OCI-Ly3	ATP luminescence	72 h	GI50	9.56 µM
CNC(=O)c1ccc(N2C(=S)N(c3ccc(C#N)c(C(F)(F)F)c3)C(=O)C2(C)C)cc1F	CWR22Rv1	MTT		GI50	15.1 µM
COc1cc(C)c(-c2c(C)cc(OC)c3c(=O)cc(-c4cccc(Br)c4)oc23)c2oc(-c3cccc(Br)c3)cc(=O)c12	HS27	MTT	24 h	IC50	> 200 µM
CCOC(=O)C(C(C)=O)=C1Sc2nc3ccc(S(=O)(=O)N4CCCC4)cc3nc2S1	MDA-MB-231	MTT	3.125 µM, 24 h	viability	49.2%
Cc1ccc2nc(-c3ccccc3O)[nH]c2c1	MDA-MB-231	MTT	48 h	IC50	31.9 µM
COc1cc(C)cc2oc(-c3ccc(N(C)C)cc3)cc(=O)c12	HS27	MTT	24 h	IC50	141 µM
Clc1ccc(-c2nc3ccccc3[nH]2)cc1	MDA-MB-231	MTT	48 h	IC50	> 100 µM
COC(=O)CN=c1scc(-c2ccccc2)n1-c1ccccc1[N+](=O)[O-]	SiHa	MTT		IC50	6.78 µM
COc1cc2c(cc1OS(N)(=O)=O)CCN(Cc1cccc(NS(C)(=O)=O)c1)C2	MDA-MB-231	WST-1	96 h	GI50	> 100 µM
COc1cc(OC)c2c(=O)cc(-c3ccccc3)oc2c1-c1c(OC)cc(OC)c2c(=O)cc(-c3ccccc3)oc12	HS27	MTT	24 h	IC50	> 200 µM
Fc1cccc(Cl)c1-c1nc2ccccc2[nH]1	MDA-MB-231	MTT	48 h	IC50	69 µM
CCc1cccc(CN2CCc3cc(O)c(OC)cc3C2)c1	MDA-MB-231	WST-1	96 h	GI50	> 100 µM
COc1ccc(-c2nc3ccccc3n2Cc2ccccc2)cc1OC	MDA-MB-231	MTT		IC50	27.1 µM
COc1cccc2c1C(=O)c1c(O)c3c(c(O)c1C2=O)C[C@@](O)(C(=O)CO)C[C@@H]3O[C@H]1C[C@H](N)[C@H](O)[C@H](C)O1	MDA-MB-231	MTT	25 µM, 24 h	viability	16.2%
